Where two headings read alike, the source gives them in different places.
Experiments:
[1] = Plasma pharmacokinetics at steady-state, LC-MS/MS, noncompartmental analysis; type: in vivo, human; conditions: for MR, metabolic ratio (AUCτ,ss of metabolite/AUCτ,ss of parent) / AUCτ,ss / Cmax,ss / CLss/F / Ctrough,ss: mean ± SD, N = 34
Method in brief: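 Oral DPP-4 inhibitor 5 mg once daily, alone for 7 days or with sulfonylurea 4 mg. Plasma was sampled pre-dose and at 1, 2, 3, 4, 5, 6, 8 and 12 h at steady state, spun at 1900 g (4°C, 10 min) and frozen below −70°C. LC-MS/MS was linear over 0.1–60 μg/L. Noncompartmental analysis: Cmax,ss observed; AUCτ,ss and CLss by the linear-log trapezoidal method.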

[2] = Urinary excretion of evogliptin at steady-state; type: in vivo, human; conditions: for CL renal: human, urine and plasma, oral
Method in brief: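 At steady state of oral DPP-4 inhibitor 5 mg once daily, urine was collected over 0–24 h and frozen below −70°C. Parent drug was measured by LC-MS/MS (linear 5–50,000 μg/L). feτ,ss was the amount excreted unchanged divided by that day's dose. Renal clearance was the amount excreted divided by plasma AUCτ,ss.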

[3] = test system: serum glucose; test: Oral glucose tolerance test, serum glucose; type: in vivo, human; conditions: OGTT 75 g glucose, steady-state, mean ± SD, N = 34
Method in brief: (§1)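 Healthy Korean men aged 19–45 years (BMI 18–27 kg/m2) in a randomized, open-label, 3-period crossover study. Treatments were oral once daily: DPP-4 inhibitor 5 mg, sulfonylurea 4 mg, or both. After an overnight fast, subjects took 75 g glucose; serum glucose and insulin were sampled at 0, 0.25, 0.5, 1, 1.5, 2 and 3 h, at baseline (day −1) and at steady state. Peaks were read directly; areas used the linear trapezoidal method. Δ values subtracted baseline at each time point.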

[4] = test system: serum insulin; test: Oral glucose tolerance test, serum insulin; type: in vivo, human; conditions: OGTT 75 g glucose, steady-state; mean ± SD; N = 34
Method in brief: as §1

[5] = Safety and tolerability, adverse events; type: in vivo, human
Method in brief: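 Adverse events, physical examinations, vital signs, 12-lead ECG and clinical laboratory tests were monitored throughout the crossover study in dosed healthy men. Investigators assessed whether each adverse event was related to treatment.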

[6] = cited from earlier work
[7] = test system: CYP enzymes; conditions: ref unpublished in-house data; cited from earlier work
[8] = EVO+GLI: evogliptin 5 mg and glimepiride 4 mg once daily
[9] = EVO+GLI: evogliptin 5 mg and glimepiride 4 mg once daily, plasma
[10] = EVO: evogliptin 5 mg once daily
[11] = EVO: evogliptin 5 mg once daily, plasma
[12] = GLI: glimepiride 4 mg once daily
[13] = GLI: glimepiride 4 mg once daily, plasma

| Compound | MR, metabolic ratio (AUCτ,ss of metabolite/AUCτ,ss of parent) [1, 8] | AUCτ,ss [1, 9] | Cmax,ss [1, 9] | MR, metabolic ratio (AUCτ,ss of metabolite/AUCτ,ss of parent) [1, 10] | AUCτ,ss [1, 11] | Cmax,ss [1, 11] | CLss/F [1, 8] | Ctrough,ss [1, 9] | half-life ([1]; human, plasma, oral) [h] | 2 h PBG, 2 hour postprandial blood glucose [3] | AUGC, area under the serum glucose-time curve [3] [mg·h/dL] | ΔAUGC, difference in the area under the serum glucose-time curve from baseline [3] | ΔGmax, difference in maximum serum glucose level from baseline [3] | AUEC, area under the serum insulin-time curve [4] | Emax, maximum serum insulin level [4] | ΔAUEC, difference in the area under the serum insulin-time curve from baseline [4] | ΔEmax, difference in maximum serum insulin level from baseline [4] | also measured |
| --- | --- | --- | --- | --- | --- | --- | --- | --- | --- | --- | --- | --- | --- | --- | --- | --- | --- | --- |
| CC(C)(C)OC[C@@H]1C(=O)NCCN1C(=O)C[C@H](N)[C@H](O)c1cc(F)c(F)cc1F [Evogliptin M8, 4(R)-hydroxyevogliptin] | 0.1 ± 0.02 (0.05–0.13) | 10.4 ± 2.5 (6–17) μg·h/L | 0.6 ± 0.2 (0.3–1) μg/L | 0.09 ± 0.02 (0.04–0.13) | 10.3 ± 2.1 (6.8–14.7) μg·h/L | 0.6 ± 0.2 (0.4–1.1) μg/L | – | – | – | – | – | – | – | – | – | – | – | – |
| CC(C)(C)OC[C@@H]1C(=O)NCCN1C(=O)C[C@H](N)Cc1cc(F)c(F)cc1F [Evogliptin, evogliptin] | – | – | – | – | – | – | 46.9 ± 8.3 (28.4–62.4) L/h | 3.1 ± 0.7 (2.2–5.1) μg/L | 23.6 ± 5.9 | 114.7 ± 17.3 (83–164) mg/dL | 334.9 | −35.8 ± 39.2 (−137.6–18.5) mg·h/dL | −53.2 ± 32 (−162– −12) mg/dL | 91.1 ± 48.6 (31.4–265) μIU·h/mL | 53.1 ± 25.2 (16.3–124.2) μIU/mL | −19.2 ± 46.6 (−179.9–36.1) μIU·h/mL | −20.4 ± 35.5 (−142.5–21.7) μIU/mL | CLss/F [1, 10]: 45.6 ± 7.5 (26.5–56.1) L/h; Ctrough,ss [1, 11]: 3.3 ± 0.7 (2.2–5.6) μg/L; Day on which steady-state was achieved ([1]; evogliptin 5 mg once daily): 4 days; Tmax ([1]; human, plasma, oral): 3.5 h; AUC ([1]; human, plasma, oral, 5 mg): 113 ± 21.6 ng·h/mL; Cmax ([1]; human, plasma, oral, 5 mg): 6.7 ± 1.4 ng/mL; half-life ([1]; human, plasma, oral, 5 mg): 28.4 ± 8.9 h; feτ,ss, fraction excreted unchanged in urine during the dosing interval ([2]; EVO: evogliptin 5 mg once daily, urine 0–24 h, mean ± SD, N = 34): 19.1 ± 7.2 (6.7–43.9) %; CL renal [2]: 148 mL/min; CL renal ([2]; 5 mg): 140 mL/min; Gmax, maximum serum glucose level ([3]; healthy male subjects): 136.7 mg/dL; AUGC, area under the serum glucose-time curve ([3]; listed as EVO): 334.9 ± 31.7 (260–406.5) mg·h/dL; Diarrhea: number of subjects who reported adverse drug reactions (number of ADRs) ([5]; N = 35): 1 (1); Tmax, time to reach maximal plasma concentration ([6]; after oral administration): approximately 5 h; Induction or inhibition of CYP enzymes [7]: did not induce or inhibit CYP enzymes |
| CC(C)(C)OC[C@@H]1C(=O)NCCN1C(=O)C[C@H](N)[C@@H](O)c1cc(F)c(F)cc1F [Evogliptin M7, 4(S)-hydroxyevogliptin] | 0.09 ± 0.02 (0.04–0.13) | 10.1 ± 2.8 (5.5–17) μg·h/L | 0.7 ± 0.2 (0.4–1.0) μg/L | 0.09 ± 0.02 (0.03–0.12) | 9.8 ± 2.4 (6.3–14.6) μg·h/L | 0.7 ± 0.2 (0.4–1.2) μg/L | – | – | – | – | – | – | – | – | – | – | – | – |
| CCC1=C(C)CN(C(=O)NCCc2ccc(S(=O)(=O)NC(=O)N[C@H]3CC[C@H](C)CC3)cc2)C1=O [Glimepiride, glimepiride] | – | – | – | – | – | – | 2.5 ± 0.8 (1.2–4.5) L/h | 4.2 ± 6.3 (0–24.7) μg/L | 4.2 ± 2 | 94.7 ± 23.9 (44–140) mg/dL | 291.8 | −67.5 ± 60 (−179.6–69.4) mg·h/dL | −68.9 ± 25.1 (−129– −22) mg/dL | 141.7 ± 65.5 (40.7–318.2) μIU·h/mL | 86.4 ± 43.8 (29.7–248.4) μIU/mL | 17.9 ± 60.1 (−174.5–157.2) μIU·h/mL | 12.9 ± 45.2 (−109.2–122.1) μIU/mL | CLss/F [1, 12]: 2.7 ± 1 (1.2–5.1) L/h; Ctrough,ss [1, 13]: 8.6 ± 10.9 (0–51.9) μg/L; AUC ([1]; human, plasma, oral, 4 mg): 1670 ± 624 ng·h/mL; Cmax ([1]; human, plasma, oral, 4 mg): 327 ± 98.5 ng/mL; half-life ([1]; human, plasma, oral, 4 mg): 4.7 ± 2.2 h; AUGC, area under the serum glucose-time curve ([3]; listed as GLI): 291.8 ± 48.5 (216.1–429.6) mg·h/dL; Number of AEs considered related to the investigational products ([5]; 35 subjects in safety assessment): five; Cold sweat: number of subjects who reported adverse drug reactions (number of ADRs) ([5]; N = 35): 1 (1); Dizziness: number of subjects who reported adverse drug reactions (number of ADRs) ([5]; N = 35): 1 (1); Hypoglycemia: number of subjects who reported adverse drug reactions (number of ADRs) ([5]; N = 35): 1 (1); Increased blood bilirubin: number of subjects who reported adverse drug reactions (number of ADRs) ([5]; N = 35): 1 (1); Nausea: number of subjects who reported adverse drug reactions (number of ADRs) ([5]; N = 35): 1 (1); Tmax ([6]; after oral administration): ≤ 3 h; half-life [6]: 1.2 to 1.5 h |
| CCC1=C(C)CN(C(=O)NCCc2ccc(S(=O)(=O)NC(=O)NC3CCC(CO)CC3)cc2)C1=O (stereo not drawn) [Glimepiride M1, hydroxyglimepiride] | 0.39 ± 0.1 (0.19–0.62) | 652.6 ± 197.7 (387–1331.4) μg·h/L | 84.2 ± 19 (55.8–137) μg/L | – | – | – | – | – | – | – | – | – | – | – | – | – | – | MR, metabolic ratio (AUCτ,ss of metabolite/AUCτ,ss of parent) [1, 12]: 0.4 ± 0.11 (0.2–0.63); AUCτ,ss [1, 13]: 611.9 ± 180.7 (309.4–1179.5) μg·h/L; Cmax,ss [1, 13]: 81.3 ± 20.6 (47.7–135.3) μg/L |

— article PMC7699451 (Drug Design, Development and Therapy, 2020)
